# Source: PubChem
# Hits are enriched below; roughly 2.9% of the tested compounds scored in any of these assays.
# T cruzi repl – inhibitors of intracellular T. cruzi growth, primary screen, luminescence, NIH3T3 host cells; 300,000 compounds, 1.4% hits; T. cruzi beta-gal in NIH3T3, 90 h; inhibition, % (concentration not given with the values);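 active means mean inhibition across valid replicates above about 55%, limit read from the data; inconclusive means mean below that limit but half or more replicates reach it; inactive means mean below it, under half of replicates reach it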;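 further: signal also drops with host cell toxicity which is not excluded here; 0% = plate median of DMSO wells and 100% = zero luminescence signal; higher percent means less beta-gal luminescence so fewer parasites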
#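 compound dosing = single 50 nL compound addition per well in DMSO | material = NIH/3T3 host cells with β-galactosidase reporter T. cruzi | input = 5,000 host fibroblasts per well | timing = ≥90 h infection period, 3 h prior cell attachment | read-out basis = percent inhibition of parasite-derived β-gal signal | detection = GalScreen β-gal luminescence, detergent lysis, 60 min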
# PG9 Ab binder – binders of HIV-1 gp120 antibody PG9, primary screen, biochemical, TR-FRET; TR-FRET gp120-PG9 antibody binding; inhibition, % at 6.7 µM; 360,000 compounds, 0.43% hits; AID 624416, 2012; in the data active means inhibition above about 8.5%
# MIN6 prolif – inducers of MIN6 beta-cell proliferation, primary screen, ATP luminescence, uHTS. MIN6 cells proliferation, ATPlite luminescence, 48 h; cells starved in 0.2% serum; 100% = growth in 10% serum. proliferation, % at 10 µM. 330,000 compounds, 0.29% hits. AID 2380, 2010;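 active means compounds whose signal lies at least 3.5 SD above the mean of all wells on their plate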;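 further: 0% = DMSO-treated cells in low-serum medium and 100% = 10% serum control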
# TAG inh – inhibitors of triacylglycerol accumulation, primary screen, cell-based, uHTS, fluorescence, H9c2; H9c2 cells, Nile Red lipid (TAG) fluorescence; cells loaded with 200 µM oleic acid; inhibition, % at 12.5 µM; 230,000 compounds, 0.66% hits; AID 651582, 2012;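 active means pattern-corrected inhibition of lipid staining of at least 50% with the nuclear-stain viability signal not falling by more than 50%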;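 further: 0% = DMSO wells and 100% = triacsin C control wells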
# Rev-erbA mod – modulators of Rev-erb alpha DNA binding, primary screen, biochemical, FITC-DNA, fluorescence polarization, uHTS; Nuclear receptor subfamily 1 group D member 1 (Homo sapiens), P20393; 370,000 compounds, 0.79% hits; AID 1259318, 2017; Rev-erbα–FITC-DNA binding, 90 min; activity, % at 10 µM;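 active means activity above about 14%, limit read from the data; passing the limit was not always enough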;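 further: 0% = DMSO wells with 35 nM protein and 100% = DMSO wells with 750 nM protein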
# Target sequence (P20393 whole entry, looked up): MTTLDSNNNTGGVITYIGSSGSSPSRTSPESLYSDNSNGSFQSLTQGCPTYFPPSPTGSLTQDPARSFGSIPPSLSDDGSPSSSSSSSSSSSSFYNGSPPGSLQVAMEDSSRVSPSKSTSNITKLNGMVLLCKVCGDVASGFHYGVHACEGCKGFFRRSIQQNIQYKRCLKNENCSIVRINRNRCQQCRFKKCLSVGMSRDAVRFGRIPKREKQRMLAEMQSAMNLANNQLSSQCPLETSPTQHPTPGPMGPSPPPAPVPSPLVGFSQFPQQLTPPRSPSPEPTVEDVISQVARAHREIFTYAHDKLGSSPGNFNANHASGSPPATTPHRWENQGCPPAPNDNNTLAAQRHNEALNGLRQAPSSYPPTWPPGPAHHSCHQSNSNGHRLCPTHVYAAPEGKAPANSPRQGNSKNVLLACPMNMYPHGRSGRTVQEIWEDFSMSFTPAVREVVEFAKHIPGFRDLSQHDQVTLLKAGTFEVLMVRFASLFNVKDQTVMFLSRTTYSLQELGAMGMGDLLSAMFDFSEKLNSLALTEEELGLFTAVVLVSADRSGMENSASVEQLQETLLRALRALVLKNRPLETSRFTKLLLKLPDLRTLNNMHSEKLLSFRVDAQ
# hiPSC survival – enhancers of single-cell hiPSC survival, primary screen, ATPlite luminescence | 360,000 compounds, 0.044% hits | survival enhancement, % at 20 µM | AID 602274, 2012 | 100% = ROCK inhibitor wells, 0% = DMSO; in the data active means survival enhancement above about 18%;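 further: cells exposed to compounds for 16 hours before the ATP read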
# * hit, by the source's call; u = inconclusive; x = no result shown.
SMILES,T cruzi repl,PG9 Ab binder,MIN6 prolif,TAG inh,Rev-erbA mod,hiPSC survival
Cc1cc(C)cc(NC(=O)CSc2nnc(-c3ccccc3Br)o2)c1,-3,2,1,x,1,0
CCCc1nnc(SCC(=O)N2CCCCC2)n1CCCOC,-2,0,3,-3,2,4
Cc1ccc(OCC(=O)N2CCN(c3nnc(-c4ccccc4)c4ccccc34)CC2)cc1,70*,0,-4,4,2,0
CCN1CCN(CCCOc2ccc(-c3ccccc3)cc2)CC1,72*,1,-4,x,-3,x
Cc1ccc(C(=O)NC(=S)N(C)C2CCCCC2)cc1Br,60*,-1,-6,-13,-1,0
Cc1ccc(OCC(=O)NC(=S)Nc2ccc3c4c(cccc24)CC3)cc1,3,1,0,x,11,1
O=C(Nc1ccccc1N1CCCC1)c1ccc([N+](=O)[O-])cc1Cl,56*,-5,6,x,1,3
C/C(CC(=O)Nc1ccc(N(C)C)cc1)=N\NC(=O)C(=O)NCc1ccccc1,1,-4,2,-8,-6,-1
Cc1ccccc1S(=O)(=O)NC(=O)C1(C)CCN1C(=O)C/C=C/c1ccccc1 (centres undefined),x,-1,x,8,6,2
COc1ccc(NC(=O)/C=C/c2ccc(Br)o2)cn1,3,-2,-3,-9,-28,0
C/C(Cn1cnc([N+](=O)[O-])n1)=N\NC(=O)c1ccccc1O,56*,-1,0,x,-6,-1
CN(C)CCCN(C(=O)c1nc2ccccc2s1)c1nc2ccc(F)cc2s1,67*,0,-3,-4,-1,0
Nc1nc2c(ncn2COCCO)c(=O)[nH]1,-4,1,0,-2,3,-2
OC1c2cc(Br)ccc2N=C2CCCN21 (centres undefined),55*,-1,-6,x,3,6
CC1=C(C(=O)Nc2ccccc2)C(c2ccc(C)cc2)N=C(Nc2nc3ccccc3o2)N1 (centres undefined),57*,1,-6,x,4,-1
Cc1ccc2nccc(C(=O)N3CCCC(Nc4ccc(C)c(C)c4)C3)c2c1 (centres undefined),-6,-4,-2,x,-4,0
O=C(c1cccs1)c1no[n+]([O-])c1C(=O)c1cccs1,62*,x,-4,87,x,1
CN(C)CCCN(C(=O)CCOc1ccccc1)c1nc2c(F)cccc2s1,59*,-3,x,28,-8,-1
O=C(CN1CCN(S(=O)(=O)c2ccc(Br)cc2)CC1)N/N=C/c1ccc(Br)s1,63*,0,-4,-6,2,0
Cc1cccc(Cl)c1OCCCCn1ccnc1,66*,1,-1,x,5,0
CNC(=O)Nc1ccc(C2SCCS2)cc1,10,1,-3,6,-5,0
COc1ccc(OCC(O)Cn2c(=N)n(CCN3CCCCC3)c3ccccc32)cc1 (centres undefined),x,0,-4,8,-1,-3
CCOC(=O)Nc1ccc2c(c1)N(C(=O)CCN(C)C)c1ccccc1S2,85*,1,-3,1,-1,-2
COCCn1c(=NC(=O)c2ccc(S(=O)(=O)N3CCCc4ccccc43)cc2)sc2cc(S(C)(=O)=O)ccc21,35,0,0,x,11,-1
COc1ccccc1Cc1c(-c2ccc(OC)c(OC)c2)nc2c(C)cc(Br)cn12,x,-2,x,x,6,-1
O=C(N/N=C/c1ccc([N+](=O)[O-])cc1)c1ccc(COc2ccccc2-c2ccccc2)cc1,61*,-2,-5,-5,-7,2
COc1ccc(CCn2c(-c3cc([N+](=O)[O-])cc([N+](=O)[O-])c3)nc3nc4ccccc4nc32)cc1OC,62*,-2,-2,x,-4,1
O=S(=O)(c1ccccc1)N1CCN(S(=O)(=O)N2CCCCCC2)CC1,8,-1,-2,x,0,0
